Source: PubChem (several laboratories)
Compounds with a hit are over-represented: about 2.8% of the library has one in this group of screens.
NPY-Y1 PAM-ag – potentiators or agonists of human neuropeptide Y receptor Y1; P25929; NPY-Y1 expressing cells, potentiator/agonist activation; 220,000 tested, 0.37% active; AID 1304; activation, % at 3.6 µM; in the data active = activation above about 33%, passing the limit was not always enough;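 note: cells stimulated with NPY at EC10 then isoproterenol at EC100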
NPY2 pot ag – potentiators or agonists of human neuropeptide Y receptor Y2; 220,000 tested, 0.45% active; cells expressing NPY-Y2, potentiator/agonist read-out; P49146; activation, % at 3.6 µM; AID 1359; in the data active = activation above about 27%;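 note: cells stimulated with NPY near EC25 plus isoproterenol at EC100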
NPY Y1 blocker – blocks the human neuropeptide Y Y1 receptor; 200,000 tested, 1% active; HEK293-CNG Y1 cells, membrane potential fluorescence; NPY at EC95, then isoproterenol; inhibition, % at 3.6 µM;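 active = inhibition above the campaign mean inhibition of all tested compounds plus 3 SD, cut at about 20% in these data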
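Material: HEK293 Y1/CNG channel cell line; also added: NPY (25 nM), isoproterenol (1 µM), Ro 20-1724 (25 µM); doses: one concentration, 3.6 µM, in 0.4% DMSO; schedule: compound incubation 1 h at room temperature, readout 45 min post-stimulation; technique: membrane potential fluorescence; measure: fluorescence ratio normalized to % inhibition between controls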
MDM2 E3 inh – Mdm2 E3 ligase (human) inhibition; cell-based MDM2 ubiquitination luciferase reporter, 2 h; 0 = plate control, 100 = twice control, blank-subtracted; Q00987; 210,000 tested, 0.11% active; AID 1230; signal enhancement, % at 5 µM;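 active = signal enhancement of 30% or more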;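 note: luminescence tracks abundance of the self-degrading MDM2-luciferase fusion protein; higher signal means inhibition of MDM2 E3 ligase activity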
Target sequence (Q00987 whole entry, looked up, the tested form may be a part): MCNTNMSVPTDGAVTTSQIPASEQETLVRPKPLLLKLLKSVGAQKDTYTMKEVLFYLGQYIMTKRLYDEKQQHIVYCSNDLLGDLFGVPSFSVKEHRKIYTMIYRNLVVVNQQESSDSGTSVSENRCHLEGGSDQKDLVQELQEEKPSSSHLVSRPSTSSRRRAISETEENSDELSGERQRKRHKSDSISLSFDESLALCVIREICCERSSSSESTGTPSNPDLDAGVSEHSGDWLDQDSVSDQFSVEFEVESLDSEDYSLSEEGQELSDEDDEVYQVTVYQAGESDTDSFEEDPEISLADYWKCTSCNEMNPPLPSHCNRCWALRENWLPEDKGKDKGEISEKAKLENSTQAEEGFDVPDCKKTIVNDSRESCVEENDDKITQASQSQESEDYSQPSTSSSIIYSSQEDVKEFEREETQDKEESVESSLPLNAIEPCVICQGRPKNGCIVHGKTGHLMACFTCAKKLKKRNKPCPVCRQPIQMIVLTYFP
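Assay system: stable mammalian line carrying autodegrading MDM2–luciferase fusion reporter; Input: 2000 cells in each well; Compound dosing: single-point 5 µM; Schedule: 2 h compound exposure at 37 °C; Signal: SteadyLite luciferase luminescence after 15 min room-temperature reagent incubation; Evaluation: % luminescence enhancement versus blank-corrected plate control mean; Benchmarks: plate controls and plate blanks.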
Measles CPE – protection of cells from measles virus. Measles virus-infected cells, CPE protection, absorbance. protection (pct of control), % at 4 µM. 140,000 tested, 1.5% active; in the data active = protection mostly above about 24%, no sharp cut-off; inactive = mostly below about 26%
NPY-Y2 antag – NPY-Y2 (human) receptor antagonism | P49146 | NPY-Y2 expressing cells, antagonist mode | inhibition, % at 2.7 µM | 140,000 tested, 0.99% active | AID 793; in the data active = inhibition above about 17%
NPY-Y2 confirm – human NPY-Y2 potentiation or agonism, confirmation; shares compounds with NPY2 pot ag; cell-based NPY-Y2 potentiator/agonist assay; activation, % at 3.6 µM; 450 tested, 20% active; AID 1539; in the data active = activation above about 33%
NPY-Y1 counter – counter-screen for NPY-Y2 potentiators or agonists: NPY-Y1 potentiators or agonists; shares compounds with NPY2 pot ag; Y1 HEK293-CNG cells, membrane potential fluorescence; activation, % at 3.6 µM; 450 tested, 20% active; in the data active = activation above about 45%;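 note: cells stimulated with submaximal NPY then isoproterenol with phosphodiesterase inhibitor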
NPY-Y1 agonist 2 – activates human NPY-Y1, counter-screen for NPY-Y2 potentiators; shares compounds with NPY2 pot ag; HEK293 Y1-CNGC, membrane potential fluorescence, agonism; activation, % at 3.6 µM; 450 tested, 37% active; AID 1702;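 active = activation above the mean of DMSO-only control wells plus 3 SD, cut at about 18% in these data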;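 note: cells stimulated with 1 µM isoproterenol plus the PDE inhibitor Ro 20-1724; Y1 agonists lower the membrane potential dye signal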
CNGC inhibitor – counter-screen for NPY-Y2 potentiators: inhibitors of CNG channel activity. shares compounds with NPY2 pot ag. HEK293-CNG parental, isoproterenol cAMP, membrane potential fluorescence. inhibition, % at 3.6 µM. 450 tested, 32% active. AID 1703;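 active = inhibition above the control-well mean plus 3 SD of those wells, cut at about 22% in these data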
Y2 agonist ctr – activates human NPY-Y2 receptor in potentiator counter-screen; 450 tested, 56% active; HEK293 Y2/CNGC cells, membrane potential fluorescence, agonist mode; activation, % at 3.6 µM; shares compounds with NPY2 pot ag;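 active = activation above the mean of solvent-only control wells plus 3 SD, cut at about 10% in these data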;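 note: cells stimulated by isoproterenol with no NPY added so direct agonism is tested; agonism lowers probe fluorescence through less cAMP and CNG channel opening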
Of the large screens only hits and unclear results are named; the others gave an inactive call (follow-up assays come after a bar, where shown).

Oc1c(/C=C/C=C/C=Nc2ccccc2)sc(=S)n1Cc1ccccc1	none (no result: NPY Y1 blocker, Measles CPE, NPY-Y2 antag)
O=C(COC(=O)C(Cc1ccccc1)NC(=O)c1ccc(Cl)cc1)c1ccc(Cl)cc1 (stereo unspecified)	none
O=C(NC(NC(=S)Nc1cccc(Cl)c1)C(Cl)(Cl)Cl)OCc1ccccc1 (stereo unspecified)	NPY2 pot ag 33 | NPY-Y2 confirm inactive | NPY-Y1 counter inactive | NPY-Y1 agonist 2 30 | CNGC inhibitor 28 | Y2 agonist ctr 34
Cc1ccc(C(=O)Nc2ccccc2-c2ccccc2)cc1S(=O)(=O)Nc1cccc(C)c1C	none
CCCn1nnc(NC(=O)/C=C/c2ccccc2)n1	none (no result: Measles CPE, NPY-Y2 antag)
N#C/C(=C\Nc1ccccc1O)c1nc2ccccc2o1	NPY2 pot ag 31 | NPY-Y2 confirm inactive | NPY-Y1 counter inactive | NPY-Y1 agonist 2 29 | CNGC inhibitor 34 | Y2 agonist ctr 18
C=CCN1C(=O)/C(=C/c2ccc(OC(C)=O)c(OCC)c2[N+](=O)[O-])SC1=S	NPY2 pot ag 36 (no result: Measles CPE, NPY-Y2 antag) | NPY-Y2 confirm inactive | NPY-Y1 counter inactive | NPY-Y1 agonist 2 inactive | CNGC inhibitor inactive | Y2 agonist ctr 12
CCn1c2ccccc2c2cc(NC(=O)CN(C)CC(=O)Nc3ccc(N4CCOCC4)cc3)ccc21	NPY2 pot ag 26.8 (no result: Measles CPE, NPY-Y2 antag) | NPY-Y2 confirm inactive | NPY-Y1 counter inactive | NPY-Y1 agonist 2 inactive | CNGC inhibitor inactive | Y2 agonist ctr 17.7
OCCC1CN(Cc2ccc(Oc3ncccn3)cc2)CCN1Cc1ccc(F)c(F)c1 (stereo unspecified)	none (no result: NPY Y1 blocker, Measles CPE, NPY-Y2 antag)
Cc1cccc(-n2c(N)cc(=O)nc2SCC(=O)Nc2cc(C)on2)c1	NPY2 pot ag 79 | NPY-Y2 confirm inactive | NPY-Y1 counter inactive | NPY-Y1 agonist 2 inactive | CNGC inhibitor inactive | Y2 agonist ctr inactive
Cc1ccc(NC(=O)c2cc(S(=O)(=O)Nc3ccc(C)cc3)cs2)cc1	NPY2 pot ag 43 (no result: MDM2 E3 inh, Measles CPE) | NPY-Y2 confirm 37 | NPY-Y1 counter 47 | NPY-Y1 agonist 2 35 | CNGC inhibitor 42 | Y2 agonist ctr 21
CC1CC(C)CN(C(=O)C(NS(=O)(=O)c2ccc(Br)s2)c2ccccc2)C1 (stereo unspecified)	none
C[N+](C)=C1SCC(C)(/C=N/O)S1 (stereo unspecified)	none (no result: NPY Y1 blocker, Measles CPE, NPY-Y2 antag)
COC(=O)/C(=C\Nc1cccc(Cl)c1C)c1ncc(C(F)(F)F)cc1Cl	NPY2 pot ag 58 | NPY-Y2 confirm inactive | NPY-Y1 counter inactive | NPY-Y1 agonist 2 inactive | CNGC inhibitor inactive | Y2 agonist ctr inactive
OC1(c2ccccc2)CN(c2ccccc2)C2=[N+]1CCS2 (stereo unspecified)	none
CCc1ccc(NC(=S)N(Cc2ccc(Cl)cc2)Cc2ccc(C(=O)O)cc2)cc1	NPY2 pot ag 32 (no result: Measles CPE, NPY-Y2 antag) | NPY-Y2 confirm inactive | NPY-Y1 counter inactive | NPY-Y1 agonist 2 inactive | CNGC inhibitor inactive | Y2 agonist ctr inactive
O=C(c1ccc(CNS(=O)(=O)c2ccccc2)cc1)N1CCN(Cc2ccccc2)CC1	NPY2 pot ag 27, Measles CPE 28 | NPY-Y2 confirm inactive | NPY-Y1 counter inactive | NPY-Y1 agonist 2 inactive | CNGC inhibitor inactive | Y2 agonist ctr inactive
Cn1ncc2c(Nc3ccccc3Br)ncnc21	none (no result: Measles CPE)
Cc1c(NC(=O)Cc2noc3ccccc23)cccc1[N+](=O)[O-]	none (no result: Measles CPE, NPY-Y2 antag)
Nc1sc(-c2ccccc2)cc1-c1n[nH]c(=S)n1C1CCCCC1	NPY2 pot ag 102.0 (no result: NPY Y1 blocker, Measles CPE, NPY-Y2 antag) | NPY-Y2 confirm inactive | NPY-Y1 counter inactive | NPY-Y1 agonist 2 inactive | CNGC inhibitor inactive | Y2 agonist ctr 24.6
